Measured values of several laboratories.
Protocols differ between the studies behind these lines.
RAF1: RAF proto-oncogene serine/threonine-protein kinase (RAF1, Homo sapiens, UniProt P04049)
RAF1 Y340D/Y341D: RAF proto-oncogene serine/threonine-protein kinase (RAF1, Homo sapiens, UniProt P04049, Y340D/Y341D)

| SMILES | target | effect on | mode | technique | concentration | quantity | value |
| --- | --- | --- | --- | --- | --- | --- | --- |
| CSc1nc(C)c(-c2ccnc(Nc3ccc(N4CCOCC4)cc3)c2)[nH]1 | RAF1 | enzyme activity | inhibitor |  | 10 µM | inhibition | 64.1% |
| Cc1ccc(NC(=O)c2ccc(C)c(C(F)(F)F)c2)cc1C#Cc1nn(C2CCC(O)CC2)c2ncnc(N)c12 (stereo not drawn) | RAF1 | cell-free assay |  |  | 10 µM | remaining signal | 24% |
| CNC(=O)Nc1ccc2c(c1)CC[C@@]21OC(=O)N(CC(=O)N(Cc2ccc(F)cc2)[C@@H](C)C(F)(F)F)C1=O | RAF1 | cell-free assay |  | competition with immobilised ligand | 1 µM | remaining binding | 100% |
| CNc1cccc2cc(C(=O)Nc3ccc(C(=O)O)cc3)c(=O)[nH]c12 | RAF1 | enzyme activity | inhibitor |  | 10 µM | inhibition | 6.9% |
| CCN(CC)CCNC(=O)c1c(C)[nH]c(/C=C2\C(=O)Nc3ccc(F)cc32)c1C | RAF1 | enzyme activity | inhibitor |  | 1 µM | remaining activity | 95% |
| CCOC(=O)c1cc2cc(-c3cc(C(=O)NCc4ccc(C(=O)O)cc4)nn3C)ccc2[nH]1 | RAF1 | cell-free assay |  | competition with immobilised ligand | 0.1 µM | remaining binding | 100% |
| O=C(Nc1cnn(-c2csc(C(=O)NC3COC3)c2)c1)Nc1c(F)cccc1Cl | RAF1 | enzyme activity | inhibitor |  | 5 µM | remaining activity | 92.5% |
| CC(=O)N1CCC(c2ccc(C(=O)NC(=N)N)cc2C(F)(F)F)CC1 | RAF1 | cell-free assay |  | competition with immobilised ligand | 1 µM | remaining binding | 100% |
| O=C1NC(=O)c2cc(Nc3ccc(F)cc3)c(Nc3ccc(F)cc3)cc21 | RAF1 | cell-free assay |  |  | 0.5 µM | remaining signal | 81.9% |
| CCN(CC)c1ccc(C2=NNC(=O)CC2C)cc1[N+](=O)[O-] (stereo not drawn) | RAF1 | enzyme activity | inhibitor |  | 10 µM | remaining activity | 90% |
| COc1cc2ncnc(Nc3ccc(Oc4ccccc4)cc3C)c2cc1OC | RAF1 Y340D/Y341D | enzyme activity | inhibitor |  | 1 µM | inhibition | 27% |
| Cc1ccc(C(=O)Nc2ccc(CN3CCN(C)CC3)c(C(F)(F)F)c2)cc1C#Cc1cnc2cccnn12 | RAF1 | enzyme activity | inhibitor |  | 23.5 nM | remaining activity | 61% |
| Cc1ccc(C(=O)NCc2ccsc2)cc1C#Cc1cn(C(C)C)c2ncnc(N)c12 | RAF1 | enzyme activity | inhibitor |  | 1 µM | activity vs control | 15% |
| c1ccc(N2CCN(Cc3nc4ccccc4[nH]3)CC2)nc1 | RAF1 | binding |  | competition with immobilised ligand | 1 µM | remaining binding | 100% |
| COc1cc(-c2cc(-c3ccc(N4CCNCC4)cc3)cnc2N)cc(OC)c1OC | RAF1 | enzyme activity | inhibitor |  | 1 µM | inhibition | 2% |
| CNCc1ccc(-c2cc(-c3nc(-c4ccc(S(=O)(=O)C(C)C)cc4)cnc3N)on2)cc1 | RAF1 | enzyme activity | inhibitor |  | 2 µM | inhibition | 10% |
| CC(C)c1ccc(NC(=O)c2cccs2)c(-c2nc3ccccc3[nH]c2=O)c1 | RAF1 | enzyme activity | inhibitor |  | 1 µM | activity vs control | 96% |
| CC(C)(C)c1nc2c(s1)c1nc(N)ncc1c1ccc(NS(=O)(=O)c3c(F)cccc3F)c(F)c12 | RAF1 Y340D/Y341D | enzyme activity | inhibitor | radiometric | 1 µM | remaining activity | 9% |
| C[C@@H]1CCN(C(=O)CC#N)C[C@@H]1N(C)c1ncnc2[nH]ccc12 | RAF1 | cell-free assay | inhibitor |  | 0.5 µM | remaining signal | 95.5% |
| CN(C)C(=O)Cn1cc(-c2nc(C3(c4ccc(-c5cnc(N)nc5)cc4)CC3)no2)cn1 | RAF1 | cell-free assay |  | competition with immobilised ligand | 1 µM | remaining binding | 100% |
| O=C(CSc1nc2nccnc2c(=O)n1CCc1ccccc1)Nc1nccs1 | RAF1 Y340D/Y341D | enzyme activity | inhibitor |  | 10 µM | inhibition | 3% |
| COc1cc(Cl)c(C(=O)N[C@@H](CN[C@H]2CC[C@@H](N)CC2)Cc2ccc(C#N)cc2)cc1-c1ccc(CN[C@H](C)c2ccc(C)cc2)o1 | RAF1 | enzyme activity | inhibitor |  | 1 µM | remaining activity | 97% |
| Cc1ccc(Nc2nccc(N(C)c3ccc4c(C)n(C)nc4c3)n2)cc1S(N)(=O)=O | RAF1 | enzyme activity | inhibitor |  | 10 µM | inhibition | 96% |
| COc1cc2c(N3CCN(C(=O)Nc4ccc(OC(C)C)cc4)CC3)ncnc2cc1OCCCN1CCCCC1 | RAF1 | cell-free assay |  |  | 0.5 µM | remaining signal | 96.7% |
| Nc1cnc(N2CCc3cc(S(=O)(=O)Nc4c(F)cc(Cl)cc4F)cc(N4CCCC4=O)c32)nc1 | RAF1 | cell-free assay |  | competition with immobilised ligand | 1 µM | remaining binding | 79% |
| Cc1[nH]c(/C=C2\C(=O)Nc3ccc(F)cc32)c(C)c1C(=O)N[C@H]1CCN(C(=O)N(C)C)C1 | RAF1 | enzyme activity | inhibitor |  | 1 µM | remaining activity | 100% |
| Nc1c(C(=O)NCc2ccc(C(=O)NCCCC3CCCCC3)cc2)cnn1-c1ccccc1 | RAF1 | cell-free assay |  | competition with immobilised ligand | 0.1 µM | remaining binding | 100% |
| CN(C)C1CCN(CC#Cc2nn(C3CCCC3)c3nc(NCc4ccccc4)ncc23)C1 (stereo not drawn) | RAF1 Y340D/Y341D | enzyme activity | inhibitor | FRET | 1 µM | inhibition | -4% |
| C[C@H](NC(=O)c1cnc2n1[C@](C)(Cc1ccc(C#N)cc1)C(=O)N2c1cc(Cl)c(F)c(Cl)c1)C(=O)NC1(c2ccccn2)CC1 | RAF1 | cell-free assay |  | competition with immobilised ligand | 1 µM | remaining binding | 100% |
| CCCOc1ccc(OC)c(F)c1C(=O)c1ccc(C(=O)N[C@@H]2CNC[C@H]2NC(=O)c2ccc3[nH]ncc3c2)cc1 | RAF1 | enzyme activity | inhibitor |  | 10 µM | remaining activity | 109% |
